From PubChem BioAssay
OXTR potentiate = human OXTR potentiators, primary screen, fluorescence, CHO-OTR cells, Fluo-8 calcium. Oxytocin receptor (Homo sapiens), P30559. Fluo-8 calcium fluorescence, potentiator mode; 0% = oxytocin EC15, 100% = EC100. activation, % at 3 µM. 0.061% of 320,000 active;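 active means activation above that plate's cutoff, the mean activation of tested compounds plus 3 SD, cut at about 6.6% in these data, passing the limit was not always enough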
Target sequence (P30559 whole entry, looked up): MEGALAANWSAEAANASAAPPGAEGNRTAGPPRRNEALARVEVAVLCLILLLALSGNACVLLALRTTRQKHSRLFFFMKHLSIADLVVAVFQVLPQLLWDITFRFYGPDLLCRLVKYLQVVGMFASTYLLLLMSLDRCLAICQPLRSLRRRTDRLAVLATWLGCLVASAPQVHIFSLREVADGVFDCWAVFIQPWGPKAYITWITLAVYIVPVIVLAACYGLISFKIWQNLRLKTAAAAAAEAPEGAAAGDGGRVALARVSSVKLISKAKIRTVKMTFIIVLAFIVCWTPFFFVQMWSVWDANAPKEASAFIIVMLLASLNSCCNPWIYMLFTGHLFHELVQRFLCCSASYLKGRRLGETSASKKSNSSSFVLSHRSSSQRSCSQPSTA
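Material: CHO-OTR cells, human receptor; compound dosing: single dose, 3.0 µM nominal final compound concentration; schedule: 6 min compound pre-incubation at room temperature, 100 s kinetic read; measured by: kinetic Fluo-8 calcium fluorescence; read-out basis: % activation vs EC15 and EC100 oxytocin; controls: EC15 oxytocin alone as 0%, 75 nM oxytocin as 100%; replicates: singlicate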
V1R ag counter = agonists of human V1a receptor, primary screen, counter-screen for OXTR agonist project, fluorescence, CHO-V1R cells; Fluo-8 calcium fluorescence, agonist mode; 0% DMSO, 100% 3 nM vasopressin; activation, % at 3 µM; 0.25% of 320,000 active; AID 2797, 2010;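 active means activation above the mean activation of all tested compounds plus 3 SD, per screening run, cut at about 20% in these data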;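 further: signal is peak over basal fluorescence ratio across a 100 second FLIPR read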
OXTR ag = human OXTR agonists, primary screen, fluorescence, CHO-OTR cells, Fluo-8 calcium. Oxytocin receptor (Homo sapiens), P30559. AID 2435, 2010. 0.32% of 320,000 active. Fluo-8 calcium fluorescence; normalized: DMSO 0%, oxytocin 100%. activation, % at 3 µM;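 active means activation above the mean of all tested compounds plus 3 SD, cutoff set per screening run, cut at about 20% in these data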;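 further: peak over basal fluorescence ratio from a 100 s FLIPR kinetic read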
TAAR1 antagonist = human TAAR1 antagonists, primary screen, Fluo-8 calcium fluorescence, CHO RD-HGA16 cells | Trace amine-associated receptor 1 (Homo sapiens), Q96RJ0 | 1.5% of 360,000 active | antagonist | inhibition, % at 3 µM;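 active means inhibition above a per-plate cutoff, the mean inhibition of test compounds on that plate plus 3 SD, cut at about 49% in these data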
Target sequence (Q96RJ0 whole entry, looked up): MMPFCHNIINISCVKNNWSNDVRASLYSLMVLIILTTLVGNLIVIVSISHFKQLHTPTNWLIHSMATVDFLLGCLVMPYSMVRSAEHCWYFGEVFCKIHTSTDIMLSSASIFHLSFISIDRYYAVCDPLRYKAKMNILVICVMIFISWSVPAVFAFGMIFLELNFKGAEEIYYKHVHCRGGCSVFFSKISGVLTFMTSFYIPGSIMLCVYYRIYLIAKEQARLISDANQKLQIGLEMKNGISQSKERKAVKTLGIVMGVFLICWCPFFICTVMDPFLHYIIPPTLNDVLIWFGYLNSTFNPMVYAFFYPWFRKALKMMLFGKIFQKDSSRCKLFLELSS
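Test system: hTAAR1-expressing CHO RD-HGA16 cells, Gα16-coupled; Probe or stimulus: EC80 β-phenethylamine stimulus; Compound dosing: single nominal final test compound concentration of 3 µM; Timing: 140 s kinetic read after compound, 140 s after agonist; Signal: Fluo-8 calcium-sensitive fluorescence; Measure: % inhibition of agonist calcium response; Controls: DMSO and EC80 PEA controls.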
TAAR1 agonist = human TAAR1 agonists, primary screen, Fluo-8 calcium fluorescence, CHO RD-HGA16 cells; Trace amine-associated receptor 1 (Homo sapiens), Q96RJ0; vehicle wells 0%, saturating PEA agonist 100%; activation, % at 3 µM; 0.99% of 360,000 active; AID 624467, 2012;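 active means activation above the mean activation of all test compounds in the run plus 3 SD, cut at about 38% in these data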
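test system = CHO RD-HGA16 cells carrying human TAAR1 plus Gα16 | schedule = 17-24 h seeding, 75 min 37 °C dye, 30 min RT | compound dosing = 3 µM single concentration | control set = DMSO and PEA EC100 | replicates = n 1 | signal = Fluo-8 fluorescence, 5 s baseline then 140 s kinetic read | measure = percent activation vs PEA EC100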
TAAR1 ag conf = human TAAR1 agonists, retest of hits, confirmation, Fluo-8 calcium fluorescence, CHO RD-HGA16 cells. activation, % at 3 µM. shares compounds with TAAR1 agonist. 82% of 2,400 active. scaled: DMSO 0%, maximal phenethylamine 100%;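 active means activation above a cutoff set at the run's mean compound activation plus 3 SD, cut at about 39% in these data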
Ga16 nonsel ag = nonselective calcium mobilization agonists, CHO-Ga16 cells, counter-screen for hTAAR1 agonist project, cell-based, fluorescence, CHO-Ga16 parental line. AID 651787, 2012. activation, % at 3 µM. 50% of 2,400 active. shares compounds with TAAR1 agonist. Fluo-8 calcium fluorescence; normalized to maximal ATP response, DMSO zero;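 active means activation above the run cutoff, the mean activation over all tested wells plus 3 SD, cut at about 12% in these data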
TAAR1 desensitize = TAAR1 desensitization by agonist hits, confirmation, counter-screen for TAAR1 agonist project, cell-based, fluorescence, tachyphylaxis; CHO RD-HGA16 hTAAR1, Fluo-8 calcium, beta-PEA response inhibition; 46% of 2,400 active; AID 651951, 2012; shares compounds with TAAR1 agonist; inhibition, % at 3 µM;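 active means inhibition above the run cutoff, the mean inhibition of all test compounds plus 3 SD, cut at about 49% in these data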;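 further: beta-PEA stimulus applied at its EC80; loss of beta-PEA calcium signal after compound pretreatment read as receptor desensitization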
Ga16 antag count = inhibition of ATP-evoked calcium response in CHO-Ga16 cells, counter-screen for TAAR1 agonist project, cell-based, fluorescence. shares compounds with TAAR1 agonist. CHO-Ga16 ATP-induced calcium, Fluo-8 fluorescence. inhibition, % at 3 µM. 39% of 2,400 active. AID 651952, 2012;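 active means inhibition above the plate's mean compound inhibition plus 3 SD, computed per plate, cut at about 22% in these data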
Of the large screens only hits and unclear results are named; the others gave an inactive call (follow-up assays come after a bar, where shown). An excerpt weighted towards active compounds, which were near 2.3% of everything screened.

CCCNC(=O)c1ccc(CN2CCc3ccccc3C2)cc1	none
CCOc1ccc(-c2cc(C(=O)N3CCN(c4ccccn4)CC3)c3ccccc3n2)cc1	none
C=CCn1c(SCC(=O)Nc2cccc(C(=O)OC)c2)nnc1C(C)NC(=O)c1cccs1 (configuration not stated)	none
O=C(Cc1ccccc1)Nc1cccc(S(=O)(=O)N2CCCCCC2)c1	none
O=C(N[C@@H](Cc1cccnc1)C(=O)N1CCC[C@H]1C(=O)NCCc1ccccc1Cl)c1ccc(Cl)cc1Cl	TAAR1 antagonist 66, TAAR1 agonist 65 (no result: OXTR potentiate, V1R ag counter, OXTR ag) | TAAR1 ag conf 72 | Ga16 nonsel ag inactive | TAAR1 desensitize 89 | Ga16 antag count inactive
COc1ccc(C2=CC(=O)C[C@H](CN3C(=O)c4ccccc4C3=O)N(C(=O)OC(C)(C)C)O2)cc1	none (no result: OXTR potentiate, V1R ag counter, OXTR ag)
Cc1ccc(NS(=O)(=O)c2ccc(NC(=O)N3CCCCC3)cc2)cc1	TAAR1 agonist 52 | TAAR1 ag conf 46 | Ga16 nonsel ag 14 | TAAR1 desensitize inactive | Ga16 antag count inactive
Cc1ccccc1C(=O)NNC(=S)NC(=O)c1cccs1	V1R ag counter 65, OXTR ag 36, TAAR1 antagonist 65, TAAR1 agonist 128 | TAAR1 ag conf 67 | Ga16 nonsel ag 69 | TAAR1 desensitize inactive | Ga16 antag count 30
c1ccc(CCNc2ncnc3nc[nH]c23)cc1	TAAR1 agonist 71 | TAAR1 ag conf 89 | Ga16 nonsel ag inactive | TAAR1 desensitize 82 | Ga16 antag count inactive
Nc1nc(N)c2cc(Sc3ccc(Cl)cc3)ccc2n1	TAAR1 agonist 60 (no result: OXTR potentiate, V1R ag counter, OXTR ag) | TAAR1 ag conf 65 | Ga16 nonsel ag 40 | TAAR1 desensitize 56 | Ga16 antag count 40
COCCNc1ncnc2c1ncn2[C@H]1CN(Cc2ccc(Cl)cc2)C[C@@H](CO)O1	none (no result: OXTR potentiate, V1R ag counter, OXTR ag)
CC1CCCN(C(=S)SCC(=O)c2cc(Br)cc(Br)c2O)C1 (configuration not stated)	TAAR1 agonist 74 | TAAR1 ag conf 82 | Ga16 nonsel ag inactive | TAAR1 desensitize 70 | Ga16 antag count inactive
CCCCCc1cc(=O)oc2c(C(CCN3CCCCC3)c3ccc(OC)cc3)c(OC)cc(OC)c12 (configuration not stated)	none
Cc1c(Cl)ccc2c1NC(=O)[C@]21N[C@@H](Cc2ccccc2)[C@H]2C(=O)N(c3ccc(F)cc3)C(=O)[C@H]21	V1R ag counter 24, OXTR ag 27, TAAR1 agonist 92 | TAAR1 ag conf 103 | Ga16 nonsel ag 42 | TAAR1 desensitize 75 | Ga16 antag count 38
COCCCNC(=O)C[C@@H]1C[C@@]2(C(=O)OC)CCCCC=C2N(Cc2ccc(Cl)cc2Cl)C1=O	none (no result: OXTR potentiate, V1R ag counter, OXTR ag)
CCN(CC)C(=O)c1ncn2c1C(=O)N[C@H](C)C2	none (no result: OXTR potentiate, V1R ag counter, OXTR ag)
C=CCN1[C@@H](C)[C@H](c2ccccc2)Oc2cccc(NCC(C)C)c2S1(=O)=O	none (no result: OXTR potentiate, V1R ag counter, OXTR ag)
O=C1CCC(c2ccccc2)(C2CCN(Cc3ccccc3)CC2)C(=O)N1 (configuration not stated)	none
O=C(NCc1ccccc1)C(c1ccc(C(F)(F)F)cc1)n1c(=O)c(-c2ccco2)nc2ccccc21 (configuration not stated)	none (no result: OXTR potentiate, V1R ag counter, OXTR ag)
CCCOc1c(OC)cccc1C1CC(=O)Nc2cc3c(cc21)OCCO3 (configuration not stated)	TAAR1 agonist 39 | TAAR1 ag conf inactive | Ga16 nonsel ag inactive | TAAR1 desensitize inactive | Ga16 antag count inactive
CSc1ncnc2c1ncn2CCCNCCc1ccccn1	TAAR1 agonist 69 (no result: OXTR potentiate, V1R ag counter, OXTR ag) | TAAR1 ag conf 82 | Ga16 nonsel ag inactive | TAAR1 desensitize inactive | Ga16 antag count inactive
COCCNc1ncnc2c1ncn2[C@H]1CN(CCc2ccccc2)C[C@@H](CO)O1	TAAR1 agonist 46 (no result: OXTR potentiate, V1R ag counter, OXTR ag) | TAAR1 ag conf 48 | Ga16 nonsel ag inactive | TAAR1 desensitize inactive | Ga16 antag count inactive
CC1CCN(CC(=O)N2CCCc3c2c(=O)oc2ccc(OCc4ccccc4)cc32)CC1	none
Cc1cnc(NC(=O)CSc2ccc(Cl)cc2)s1	none
Cc1ccccc1C(=O)Nc1ccc2c(c1)CCCN2C(=O)c1cccs1	none
CN(C)CCSc1nnc2[nH]c3ccccc3c2n1	TAAR1 agonist 44 | TAAR1 ag conf 83 | Ga16 nonsel ag inactive | TAAR1 desensitize inactive | Ga16 antag count inactive
COc1cc(CNC(=O)Nc2nnc([C@@H]3C[C@H](O)[C@@H](CO)O3)s2)cc(OC)c1OC	none (no result: OXTR potentiate, V1R ag counter, OXTR ag)
O=C(Cn1nnc(N2CCCC2)n1)N/N=C/c1ccc(Cl)cc1	TAAR1 agonist 58 | TAAR1 ag conf 85 | Ga16 nonsel ag inactive | TAAR1 desensitize inactive | Ga16 antag count inactive
CCC(C)[C@H]1CNCCN1CCc1cc(C(F)(F)F)cc(C(F)(F)F)c1 (some centres not stated)	TAAR1 agonist 49 | TAAR1 ag conf 59 | Ga16 nonsel ag 23 | TAAR1 desensitize inactive | Ga16 antag count inactive
CC(C(=O)Nc1ccc2c(c1)OCCO2)c1ccc([N+](=O)[O-])cc1 (configuration not stated)	V1R ag counter 43, OXTR ag 44, TAAR1 antagonist 76, TAAR1 agonist 128 | TAAR1 ag conf 123 | Ga16 nonsel ag 85 | TAAR1 desensitize 78 | Ga16 antag count 40
CC(=O)Nc1ccc(-n2cnnn2)cc1	none
Cc1ccc(NS(=O)(=O)c2ccc(C(=O)N3CCCC(C(F)(F)F)C3)cc2)cc1 (configuration not stated)	V1R ag counter 49, OXTR ag 53, TAAR1 antagonist 89, TAAR1 agonist 142 | TAAR1 ag conf 125 | Ga16 nonsel ag 90 | TAAR1 desensitize 88 | Ga16 antag count 48
Cc1ccc2nc(CN(C)C(=O)[C@H](CCc3ccccc3)NC(=O)[C@H]3O[C@@H](n4cnc5c(N)ncnc54)[C@H](O)[C@@H]3O)[nH]c2c1	none (no result: OXTR potentiate, V1R ag counter, OXTR ag)
